Screening data as filed in PubChem.
UPR XBP1 act: adaptive UPR (XBP1) activation; AID 463104; CHO-XBP1 luciferase reporter, IRE1-XBP1 UPR activation, luminescence; percent of tunicamycin response, DMSO as zero; 330,000 compounds, 0.33% hits; activation, % at 20 µM;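 active means versus positive control, 20 µM dose yields 30% or more activation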
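Material: CHO cell line with stable XBP1 luciferase reporter; schedule: 16-18 h cell attachment at 37 °C, then 6 h compound exposure; signal: glow luminescence from Steady-Glo reagent; medium: serum-containing F12 medium, 10% FBS; benchmarks: tunicamycin 10 µg/mL and vehicle-only wells; read-out: percent activation relative to tunicamycin reference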
UPR CHOP act: apoptotic UPR (CHOP) activation. CHO-CHOP luciferase reporter, luminescence; percent of tunicamycin response over DMSO baseline. activation, % at 10 µM. 330,000 compounds, 0.34% hits;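 active means at 10 µM dose, activation of 40% or more, normalized to positive control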
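System: CHO-CHOP luciferase reporter cell line | Buffer or medium: F12 medium containing 10% fetal bovine serum | Doses: One dose, 10 µM in 0.5% DMSO | Times: 6 h compound exposure at 37 °C after overnight seeding | Signal: Luciferase luminescence | Read-out: % activation vs tunicamycin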
L major viab: reduces viability of Leishmania major promastigotes. resazurin fluorescence viability. inhibition, % at 10 µM. 200,000 compounds, 9% hits; in the data active means inhibition above about 50%;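 further: promastigotes grown with compound for 44 hours at 28 °C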
CHOP inhibitor: CHOP inhibition in unfolded protein response | CHO-K1 CHOP-promoter luciferase, tunicamycin-induced, 15-18 h | inhibition, % at 10 µM | 220,000 compounds, 3.8% hits;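 active means compounds that reduced the stress-induced luciferase reporter signal by more than about 70% of percent inhibition, limit read from the data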
T cruzi repl: T. cruzi replication inhibition | T. cruzi beta-gal in NIH3T3, luminescence, 90 h | inhibition, % (no concentration beside the values) | 300,000 compounds, 1.4% hits | AID 1885;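 active means mean inhibition across valid replicates above about 55%, limit read from the data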;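 further: signal also drops with host cell toxicity which is not excluded here; higher percent means less beta-gal luminescence so fewer parasites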
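Assay system: NIH/3T3 fibroblasts plus reporter T. cruzi. Amount: NIH/3T3 cells, 5,000 per well. Buffer or medium: DMEM, 2% fetal bovine serum. Doses: compound pinned at 50 nL/well, DMSO. Schedule: ≥90 h infection period, 3 h prior cell attachment. Signal: luminescent β-galactosidase signal after 60 min lysis. Read-out: parasite load inhibition, %.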
Dynein transport: blocks dynein driven cargo transport along microtubules; 3617.4 mouse cells, GR-EGFP nuclear translocation imaging; test concentration mostly 20 µM; stimulated with dexamethasone, 1 µM; stronger effect = lower value; z-score, hits read low; 220,000 compounds, 0.47% hits; AID 1381;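 active means plate z-score of nuclear minus cytoplasmic receptor signal below a set negative limit, without overly bright fluorescence or cell loss, cut at about -3.5 in these data, passing the limit was not always enough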;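 further: z-score of nuclear minus cytoplasmic ring GR-EGFP intensity difference per well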
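Buffer or medium: tetracycline-free induction medium containing charcoal-stripped FBS / Reagent: dexamethasone agonist, 1.0 µM final, for 30 min / Technique: automated 10x imaging of fixed Hoechst-stained cells / Times: induction 48 h, compound 1 h, agonist 30 min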
CHOP UPR conf: confirmation of apoptotic unfolded protein response (CHOP) activators; shares compounds with UPR CHOP act; CHO-CHOP cells, CHOP-luciferase reporter luminescence; percent of tunicamycin response, DMSO as zero; activation, % at 10 µM; 1,000 compounds, 64% hits; AID 463112; in the data active means activation above about 33%
XBP1 UPR conf: adaptive UPR (XBP1) activation, confirmed; shares compounds with UPR XBP1 act; CHO-XBP1 IRE1-XBP1 luciferase reporter, luminescence; activation, % at 20 µM; 1,000 compounds, 63% hits;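 active means reporter signal at least 30% of the positive control's activation in two or more of four replicate wells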
Of the large screens only hits and unclear results are named; the others gave an inactive call (follow-up assays come after a bar, where shown). The full list was thinned out, with hits kept by preference.

CN(C)S(=O)(=O)c1ccc(C(=O)Nc2cc(S(=O)(=O)Nc3ccccc3Cl)ccc2N2CCCCC2)cc1	none
COc1ccc(-n2nnnc2S(=O)(=O)Cc2ccc(C(=O)O)cc2)cc1	none
COC(=O)c1ccccc1NC(=O)c1cc(-c2cccs2)on1	UPR XBP1 act 32, CHOP inhibitor 75 | XBP1 UPR conf inactive
CCOC(=O)c1[nH]c(C)c(C(=O)OCC(=O)Nc2sc3c(c2C#N)CCCCC3)c1C	UPR XBP1 act 63, CHOP inhibitor 84 | XBP1 UPR conf inactive
COc1ccc(CC(=O)Nc2ccc(-c3noc(-c4ccc(Cl)cc4)n3)cc2)cc1	UPR XBP1 act 76, UPR CHOP act 79 | CHOP UPR conf inactive | XBP1 UPR conf inactive
Cc1cc(C(=O)N/N=C/c2ccc(-c3cccc(Br)c3)o2)n[nH]1	UPR XBP1 act 32 (no result: L major viab) | XBP1 UPR conf inactive
[2H]C([2H])(CCOS(N)(=O)=O)c1ccccc1	none (no result: L major viab, CHOP inhibitor, Dynein transport)
COc1ccc(OC)c(-c2nnc3n2N=C(c2ccc(OC)c(OC)c2)CS3)c1	UPR XBP1 act 37 (no result: L major viab, CHOP inhibitor, T cruzi repl, Dynein transport) | XBP1 UPR conf 42
Cc1ccc(Cl)c(OCC(=O)NC2CCN(Cc3ccccc3)CC2)c1	none (no result: L major viab, CHOP inhibitor, Dynein transport)
Cc1ccc2cc(CN(CCc3ccccc3)C(=S)NCCCN(C)C)c(=O)[nH]c2c1	none (no result: L major viab, CHOP inhibitor, Dynein transport)
Cc1c(C(=O)Nc2nccs2)oc2ccc(Br)cc12	UPR XBP1 act 48 (no result: L major viab, CHOP inhibitor, T cruzi repl, Dynein transport) | XBP1 UPR conf 79
Cc1ccc2nc(-c3ccc(NC(=S)NC4CC(C)(C)NC(C)(C)C4)cc3)sc2c1	UPR XBP1 act 49, UPR CHOP act 60, L major viab 98 | CHOP UPR conf 63 | XBP1 UPR conf 61
CC1CCC(NC(=O)c2cc(S(=O)(=O)N3CCCCC3)ccc2N2CCOCC2)CC1 (stereo unspecified)	none (no result: L major viab, CHOP inhibitor, T cruzi repl, Dynein transport)
Cc1sc(C(=O)Nc2ccc3ccccc3c2)cc1CC(=O)O	none
O=C(Nc1cccc(Cl)c1)Nc1cnccn1	none (no result: L major viab, CHOP inhibitor, Dynein transport)
Cc1nn(Cc2c(Cl)cccc2Cl)c(C)c1NC(=O)c1sc2ccccc2c1Cl	UPR XBP1 act 65, UPR CHOP act 49 | CHOP UPR conf 40 | XBP1 UPR conf 67
Cc1ccc(C)c(NC(=O)CN(C)C(=O)C2=NNC(=O)CC2)c1	none (no result: L major viab, CHOP inhibitor, T cruzi repl, Dynein transport)
COCc1cc(C)nc(OCC(=O)N/N=C/c2ccc(-c3cc([N+](=O)[O-])ccc3Cl)o2)c1C#N	UPR XBP1 act 342, UPR CHOP act 53, CHOP inhibitor 92 | CHOP UPR conf 70 | XBP1 UPR conf 277
O=C1c2ccccc2-n2c1nc1ccccc1c2=O	UPR XBP1 act 34, UPR CHOP act 77, L major viab 100 | CHOP UPR conf inactive | XBP1 UPR conf inactive
CC1=C(/C=C/C(C)=C/C=C/C(C)=C/C(=O)Nc2ccc(O)cc2)C(C)(C)CCC1	UPR XBP1 act 54, UPR CHOP act 93 (no result: L major viab, T cruzi repl, Dynein transport) | CHOP UPR conf 131 | XBP1 UPR conf 55
Cc1cc(C)c(S(=O)(=O)Nc2ccc3c4c(cccc24)CC3)c(C)c1	UPR XBP1 act 30 | XBP1 UPR conf inactive
COc1ccc(N2CCN(Cc3nc(N)nc(Nc4ccc(C)c(Cl)c4)n3)CC2)cc1	UPR XBP1 act 33 | XBP1 UPR conf 62
O=S(=O)(Nc1cc(S(=O)(=O)N2CCOCC2)ccc1NCC1CCCO1)c1ccc(F)cc1 (stereo unspecified)	none (no result: L major viab, CHOP inhibitor, T cruzi repl, Dynein transport)
COc1cc(C(=O)Nc2nc(-c3ccc(Cl)cc3)c(C)s2)ccc1OCC(=O)Nc1ccc(F)cc1	UPR XBP1 act 99, UPR CHOP act 127, CHOP inhibitor 77 | CHOP UPR conf 71 | XBP1 UPR conf 109
O=S(=O)(c1ccc(SCc2ccc(Cl)cc2)nc1)N1CCCC1	none (no result: L major viab, CHOP inhibitor, T cruzi repl, Dynein transport)
O=C(CCl)N=c1sccn1Cc1cccc2ccccc12	none (no result: UPR XBP1 act, UPR CHOP act)
N#Cc1ccc(N/N=C/c2cn(-c3ccccc3)nc2-c2ccccc2)c([N+](=O)[O-])c1	UPR XBP1 act 43, UPR CHOP act 107, CHOP inhibitor 83 | CHOP UPR conf 108 | XBP1 UPR conf 122
CC(C)CN(C(=O)c1cc(Cl)nc2ccccc12)C1CCS(=O)(=O)C1 (stereo unspecified)	none (no result: L major viab, CHOP inhibitor, T cruzi repl, Dynein transport)
COc1ccc(-c2csc(NC(=S)NC(=O)/C=C/c3ccco3)n2)cc1Br	UPR XBP1 act 202 (no result: L major viab) | XBP1 UPR conf 201
O=C(COc1ccccc1)Nc1nc(-c2cccs2)cs1	none
Cc1ccc2sc(-c3ccc(NC(=O)c4cc(-n5cnnc5)ccc4Cl)cc3)nc2c1	UPR XBP1 act 69, UPR CHOP act 85 | CHOP UPR conf inactive | XBP1 UPR conf inactive
CCC/C(=N/Nc1ccc(Cl)cc1)c1cnnc(-c2ccccc2)n1	UPR XBP1 act 66 (no result: CHOP inhibitor) | XBP1 UPR conf 28
COc1ccc(S(=O)(=O)N2CCN(C(=O)c3cc(C)nc4ccccc34)CC2)cc1OC	none (no result: L major viab, CHOP inhibitor, T cruzi repl, Dynein transport)
O=C(CN1C(=O)NC2(CCCc3ccccc32)C1=O)NCC(F)(F)F (stereo unspecified)	none (no result: L major viab, CHOP inhibitor, Dynein transport)
COc1ccc(/C=C/c2nc3cc(-c4ccccc4)ccc3o2)cc1O	UPR XBP1 act 39, UPR CHOP act 45, L major viab 87 | CHOP UPR conf 50 | XBP1 UPR conf 29
S=C(NCCSCc1ccc(Cl)c(Cl)c1)Nc1ccccc1	none (no result: CHOP inhibitor)
CCN(CC)c1ccc(/C=N/NC(=O)CN2CCCc3ccccc32)cc1	none
c1ccc(-c2cc(-c3nnc4n3N=C(c3ccc5ccccc5c3)CS4)[nH]n2)cc1	UPR XBP1 act 32, L major viab 55, T cruzi repl 59 | XBP1 UPR conf inactive
O=c1cc(N2CCc3ccccc3C2)[nH]c(=O)n1Cc1ccc(F)cc1	UPR XBP1 act 42 | XBP1 UPR conf inactive
NS(=O)(=O)c1ccc(NC(=S)NC(=O)c2ccc(-c3ccccc3)cc2)cc1	UPR XBP1 act 50 | XBP1 UPR conf inactive
COc1cc(/C=N/NC(=O)NC23CC4CC(CC(C4)C2)C3)ccc1OCC(N)=O	UPR XBP1 act 38 (no result: L major viab, CHOP inhibitor, Dynein transport) | XBP1 UPR conf inactive
